ADAM17 inh – inhibits human ADAM17; hit rate 0.83% among 370,000; AID 720648; inhibition, % at 6.95 µM; P78536; recombinant ADAM17, EDANS/DABCYL FRET peptide cleavage;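 active means inhibition above the mean of compounds lying between control limits plus 3 SD, set per campaign, cut at about 8.5% in these data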;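 further: 0% = DMSO-only wells as the low control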
Target sequence (P78536 215-824 limits assumed): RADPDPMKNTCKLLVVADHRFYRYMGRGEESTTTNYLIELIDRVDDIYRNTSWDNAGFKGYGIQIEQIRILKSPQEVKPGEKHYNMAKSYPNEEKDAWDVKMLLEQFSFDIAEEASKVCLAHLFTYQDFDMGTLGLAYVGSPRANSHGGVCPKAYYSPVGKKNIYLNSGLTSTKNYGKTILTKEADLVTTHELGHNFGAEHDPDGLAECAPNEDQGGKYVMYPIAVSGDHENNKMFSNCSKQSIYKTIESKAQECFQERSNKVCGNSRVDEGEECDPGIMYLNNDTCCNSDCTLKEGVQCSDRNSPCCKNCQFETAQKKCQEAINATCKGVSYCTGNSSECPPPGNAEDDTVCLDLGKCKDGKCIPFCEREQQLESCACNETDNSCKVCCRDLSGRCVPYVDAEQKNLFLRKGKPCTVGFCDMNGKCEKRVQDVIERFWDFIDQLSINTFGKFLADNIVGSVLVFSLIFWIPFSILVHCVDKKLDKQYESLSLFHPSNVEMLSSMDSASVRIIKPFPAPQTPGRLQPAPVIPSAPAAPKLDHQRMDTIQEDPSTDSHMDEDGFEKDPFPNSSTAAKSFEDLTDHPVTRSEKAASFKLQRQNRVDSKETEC
SKN-1 inh – blocks SKN-1 activity in C. elegans | C. elegans VP596 Pgst-4::GFP/RFP ratio, acrylamide-induced, 24 h | inhibition, % at 21.8 µM | hit rate 0.49% among 360,000 | AID 624304;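 active means interference check ratio from 0.5 to 1.5 plus GFP to RFP signal ratio inhibition reaching or exceeding a fixed threshold, cut at about 30% in these data, passing the limit was not always enough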
ADAM10 inh – ADAM10 inhibition, QFRET primary screen | inhibition, % at 7 µM | hit rate 0.62% among 370,000 | O14672 | recombinant ADAM10, EDANS/DABCYL FRET peptide cleavage, 3 h;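 active means inhibition above a per-campaign cutoff equal to the mean of compounds falling between control-based bounds plus 3 SD, cut at about 20% in these data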;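 further: 0% = DMSO wells while the 100% control is not disclosed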
MT1-MMP act inh – inhibitors of human MT1-MMP activation | P50281 | HT1080 RFP-PRO-GFP cells, GFP/RFP ratio fluorescence, overnight; percent of plate control window, DMSO zero | GFP/RFP ratio change, % at 20 µM | hit rate 0.061% among 360,000 | AID 651647;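 active means GFP/RFP ratio change of at least 30% with cell ATP level not reduced by more than half and red fluorescence within 50% of control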
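Compound: 20 µM single dose, 1% DMSO / System: HT1080 RFP-PRO-GFP cells / Controls: DMSO and RFP-L50D-GFP cell wells / Read-out basis: GFP/RFP fluorescence ratio / Schedule: overnight compound exposure at 37 °C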
GRIN3A LBD mod – modulators (binders) of human NR3A ligand-binding domain | Tm shift relative to glycine control, % at 25 µM | NR3A LBD differential scanning fluorimetry, Tm shift; 0% = protein alone, 100% = glycine-bound protein | hit rate 2.5% among 340,000;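 active means melting temperature shift of at least 10% of the positive control shift, at one fixed dose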
MPTP inh – permeability transition pore inhibition; inhibition, % at 10 µM; hit rate 1.4% among 360,000; AID 602449; isolated mouse mitochondria, Ca2+ swelling absorbance, 30 min;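 active means inhibition of 50% or more, scaled per plate between neutral and stimulator controls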;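 further: 0% = DMSO wells given calcium and 100% = 1 mM EGTA wells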
* = called active by the depositor; / = no result shown. Sampled rows, rich in hits. Any-hit rate of the full collection: about 4.7%.

SMILES	ADAM17 inh	SKN-1 inh	ADAM10 inh	MT1-MMP act inh	GRIN3A LBD mod	MPTP inh
N=C1C=CC(=C(c2ccc(N)cc2)c2ccc(N)cc2)C=C1	-7	60*	-9	93	-3	33
Clc1ccc(/C=N\Nc2ccccc2)cc1	-4	3	-11	-2	10*	8
COc1cc(OC)cc(OC2(C)CCN(Cc3ccc(OC(C)C)cc3)C2)c1 (stereo not drawn)	1	9	-1	2	/	2
C[N+]1(CCC(=O)c2ccccc2)CCCCC1	-5	4	-6	-4	10*	4
Cc1ccc(N2C(=O)[C@@H]3[C@H](C2=O)[C@H]2C=C(C(=O)c4ccccc4)C=CN2[C@@H]3C(=O)c2ccc(Cl)cc2)cc1	3	-2	8	-11	0	-1
Cc1ccc(OCc2nc(-c3ccc(-n4cccc4)cc3)no2)cc1C	2	-8	-4	9	0	-2
Cc1cccnc1Nc1nc(-c2ccc(F)cc2)cs1	4	42*	10	1	1	1
CC(C)n1c(O)c(/C=C2\C=Nc3ccccc32)sc1=Nc1ccccc1	0	-5	-1	6	25*	42
c1ccc(-c2cc3nccc(-c4ccccn4)n3n2)cc1	-3	39*	-15	-1	0	-1
Cc1c(NC(=O)C(C)OC(=O)c2ccc([N+](=O)[O-])cc2Cl)c(=O)n(-c2ccccc2)n1C (stereo not drawn)	-1	15	2	0	0	-1
CCOc1ccc2nc(N(CCN(C)C)C(=O)c3cc4ccccc4cc3OC)sc2c1	/	38*	/	-4	2	1
Cc1cccc(OCC(=O)NCC(=O)N/N=C/c2cc(Br)cc(Br)c2O)c1	-6	14	-11	-3	17*	0
Cc1ccc(C)c(NC(=O)c2cc3ccccc3o2)c1	-1	40*	11	-7	1	-1
CN(Cc1ccccc1)C(=O)Cn1nnc(-c2ccccc2)c1COc1ccccc1	0	3	-17	0	/	1
O=C(CCc1ccccc1Cl)Nc1ccc(S(=O)(=O)N2CCOCC2)cc1	1	-2	6	1	19*	0
CSc1n[nH]c(NC(=O)c2c(-c3c(Cl)cccc3Cl)noc2C)n1	-1	-13	7	2	-2	0
C(=NN=C1c2ccccc2-c2ccccc21)c1c[nH]c2ccccc12	-2	8	-9	8	17*	4
COc1ccccc1Cc1noc(COc2cccc(C)c2C)n1	0	8	-3	2	22*	-3
COc1ccc(/C=C2\SC(=O)N(CC(=O)Nc3ccccc3O)C2=O)cc1OC	3	35*	-2	3	5	0
CCOc1ccccc1NC(=O)NNS(=O)(=O)c1ccc([N+](=O)[O-])cc1	3	-15	-14	0	2	0
CCN(c1c(C)n(C)n(-c2ccccc2)c1=O)S(C)(=O)=O	-5	-23	-3	-1	3	-2
CCN(CC)c1ccc(/C=C(\C#N)c2ccccn2)cc1	/	23	/	-102	4	4
CCC(=O)N1CCC1(C)C(=O)Nc1ccc2scnc2c1 (stereo not drawn)	-3	23	-19	-2	/	0
CCc1ccc(NCc2nc(-c3ccccc3)no2)cc1	6	42*	14	8	-3	2
CC(C)Nc1nc(-c2cccnc2)nc(-c2ccc(Cl)cc2)c1C#N	-2	13	-1	-4	-1	1
SMILES	ADAM17 inh	SKN-1 inh	ADAM10 inh	MT1-MMP act inh	GRIN3A LBD mod	MPTP inh
CC(NC(=O)C(NS(=O)(=O)c1cccc2nsnc12)C(C)C)c1ccccc1 (stereo not drawn)	/	-18	/	3	1	0
O=S1(=O)N=C(Nc2ccc(O)cc2)c2ccccc21	0	-1	-1	-3	19*	-3
Cc1sc(N/N=C/c2cc([N+](=O)[O-])ccc2O)nc1-c1ccccc1	-6	9	1	6	-1	34
CCn1c(=Nc2ccc(N3CCOCC3)cc2)ccc2ccccc21	-1	-6	-1	3	14*	-1
COc1cc(NC(=S)NCc2ccco2)cc(OC)c1OC	4	-9	-10	-3	19*	1
Cc1[nH]c2ccccc2c1C(=O)C(=O)N1CCOCC1	3	6	0	2	-1	-2
CN(C)c1cccc(/C=C2\CC3(OC(=O)C4CCCC4)CCCN2C3)c1 (stereo not drawn)	-6	/	-27	/	/	/
O=C(/C=C/c1c[nH]c2ccccc12)c1ccccc1	-4	16	-14	5	24*	5
CC1CCN(c2ccc([N+](=O)[O-])cc2C(=O)NCC2CCCO2)CC1 (stereo not drawn)	4	1	-4	0	8	0
COc1cc(/C=C2\SC(=S)N(CC(=O)Nc3ccc(O)cc3)C2=O)cc(OC)c1OC	0	7	9	10	13*	2
COc1ccc(/C=C2\CCCC3C2=NN(C(=O)COC(=O)CNC(=O)c2ccccc2)C3c2ccc(OC)cc2)cc1 (stereo not drawn)	4	-17	21*	11	2	4
COC(=O)CSc1nnc(CSc2nc(C)cc(C)n2)n1Cc1ccco1	-3	-4	3	3	14*	1
Cc1ccc(CN2CCC(CNC(=O)Nc3ccccc3F)CC2)cc1	1	10	2	-1	2	4
O=C(Nc1ccc(C(F)(F)F)cc1-c1ccccc1)c1ccccc1	-2	7	-2	0	-1	0
CCc1ccc(NC(=O)NNC(=O)c2cc3ccccc3cc2O)cc1	-3	-10	-7	-6	10*	1
C/C(=N\NC(=O)c1ccc(NS(=O)(=O)c2cccs2)cc1)c1ccc(C(C)(C)C)cc1	4	-11	9	2	15*	0
Cc1cc(C(=O)COC(=O)/C=C/c2cccc(F)c2)c(C)n1C	-3	-2	2	0	0	0
c1ccc(Sc2ncnc3c2oc2ccccc23)cc1	/	32	/	-6	34*	0
CN1C(=O)c2ccc(NC(=O)c3ccc(N4CCCCC4)c([N+](=O)[O-])c3)cc2C1=O	4	10	2	6	-22	34
CC1(C)CC(=O)C(C=NCCN2CCN(C(=O)c3ccc(F)cc3)CC2)=C(O)C1	-5	-40	0	-1	1	0

High-throughput results as filed in PubChem.
